Source: ChEMBL document CHEMBL3992521, “Pyrimidinyl Biphenylureas: Identification of New Lead Compounds as Allosteric Modulators of the Cannabinoid Receptor CB1” (J Med Chem, 2017)
Activity calls are given as the source filed them. No cut-off for these calls is given here.

Columns and labels:
[1] = target: Cannabinoid receptor 1 (Homo sapiens) (UniProt P21554); test: Allosteric modulation at CB1 receptor (unknown origin) expressed in HEK293T cell membranes assessed as inhibition of CP55,940 induced [35S]GTPgammaS binding after 1 hr by liquid scintillation counting method; format: functional
Cannabinoid receptor 1 (Homo sapiens), sequence (P21554 whole entry): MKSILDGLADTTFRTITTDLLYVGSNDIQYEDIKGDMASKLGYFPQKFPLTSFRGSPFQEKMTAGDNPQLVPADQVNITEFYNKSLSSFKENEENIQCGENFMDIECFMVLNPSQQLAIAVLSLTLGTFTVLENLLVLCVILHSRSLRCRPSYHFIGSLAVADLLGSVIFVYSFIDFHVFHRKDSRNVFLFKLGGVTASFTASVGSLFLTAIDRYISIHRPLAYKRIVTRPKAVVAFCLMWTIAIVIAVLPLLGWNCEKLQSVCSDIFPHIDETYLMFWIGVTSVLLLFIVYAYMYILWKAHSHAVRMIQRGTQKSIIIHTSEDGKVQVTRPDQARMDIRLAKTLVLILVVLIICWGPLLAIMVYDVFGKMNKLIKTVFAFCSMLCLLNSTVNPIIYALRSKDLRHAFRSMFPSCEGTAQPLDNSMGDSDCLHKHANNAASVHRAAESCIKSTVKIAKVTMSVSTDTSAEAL
In short: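 HEK293T cells transiently transfected with CB1 (calcium phosphate), membranes harvested 24 h later; 7.5 µg membrane incubated 1 h at 30 °C with CP55,940 1 µM, 0.1 nM [35S]GTPγS, 5 µM GDP, 0.1% BSA in Tris-HCl pH 7.4/MgCl2/EGTA/NaCl buffer, varying modulator concentrations. Nonspecific binding with 10 µM unlabeled GTPγS; filtration. Expressed as % of CP55,940 signal; duplicate, ≥3 independent experiments.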

[2] = target: Cannabinoid receptor 1 (Homo sapiens) (UniProt P21554); test: Positive allosteric modulation of CB1 receptor (unknown origin) expressed in HEK293T cell membranes assessed as increase in [3H]CP55,940 binding by liquid scintillation counting method
In short: (§1)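 Membranes from HEK293T cells transiently expressing CB1 (harvested 24 h post-transfection) incubated with 0.5 nM [3H]CP55,940 and at least nine modulator concentrations (100 pM–100 µM) in TME buffer pH 7.4 with 0.2% fatty acid-free BSA; nonspecific binding with 1 µM unlabeled CP55,940; filtration. KB and cooperativity α from nonlinear regression; duplicate, ≥3 experiments, 95% confidence limits.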

[3] = target: Cannabinoid receptor 1 (Homo sapiens) (UniProt P21554); test: Positive allosteric modulation of CB1 receptor (unknown origin) expressed in HEK293T cell membrane assessed as increase in beta-arrestin mediated ERK1/2 phosphorylation at 10 uM in presence of G-protein sensitive pertussis toxin incubated for 5 mins by Western blot method; format: cell-based
In short: (§2)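 CB1-transfected HEK293T cells carried control, β-arrestin 1 or β-arrestin 2 siRNA, or were pretreated 12 h at 37 °C with PTX 5 ng/mL. They were then washed and given allosteric modulator 10 μM alone for 5 min, with DMSO vehicle as control. ERK1/2 phosphorylation was read by Western blot of 13 µg lysate protein using phospho- and total p44/42 antibodies.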

[4] = target: Cannabinoid receptor 1 (Homo sapiens) (UniProt P21554); test: Positive allosteric modulation of CB1 receptor (unknown origin) expressed in HEK293T cell membrane assessed as ERK1/2 phosphorylation in presence of beta-arrestin1 siRNA at 10 uM incubated for 5 mins by Western blot method; format: cell-based; in short: as §2
[5] = target: Cannabinoid receptor 1 (Homo sapiens) (UniProt P21554); test: Positive allosteric modulation of CB1 receptor (unknown origin) expressed in HEK293T cell membranes assessed as increase in [3H]CP55,940 binding up to 32 uM by liquid scintillation counting method; in short: as §1

Row | Kb [2] [nM] | SMILES | further results
1 | 97.7 | N#Cc1ccc(NC(=O)Nc2cccc(-c3nccc(NC4CC4)n3)c2)cc1 | –
2 | – | O=C(Nc1ccc(O)cc1)Nc1cccc(-c2nccc(N3CCCC3)n2)c1 | Activity [5]: inactive; Activity [2]: inactive
3 | 211 | N#Cc1ccc(NC(=O)Nc2cccc(-c3nccc(N4CCC4)n3)c2)cc1 | –
4 | 69.6 | CCN(CC)c1ccnc(-c2cccc(NC(=O)Nc3ccc(C#N)cc3)c2)n1 | inhibition [1]: Dose-dependent effect
5 | 196 | O=C(Nc1ccc(F)cc1)Nc1cccc(-c2ccnc(N3CCCC3)n2)c1 | –
6 | 965 | CN(C)c1nccc(-c2cccc(NC(=O)Nc3ccc(I)cc3)c2)n1 | –
7 | 102 | O=C(Nc1ccc(Br)cc1)Nc1cccc(-c2nccc(N3CCCC3)n2)c1 | –
8 | 395 | O=C(Nc1ccc(Br)cc1)Nc1cccc(-c2ccnc(N3CCCC3)n2)c1 | –
9 | 463 | CCOC(=O)c1ccc(NC(=O)Nc2cccc(-c3nccc(N4CCCC4)n3)c2)cc1 | –
10 | 223 | O=C(Nc1ccc(F)cc1)Nc1cccc(-c2nccc(N3CCCC3)n2)c1 | –
11 | 2110 | CC(=O)c1ccc(NC(=O)Nc2cccc(-c3nccc(N4CCCC4)n3)c2)cc1 | –
12 | 1220 | CN(C)c1ccnc(-c2cccc(NC(=O)Nc3ccc(F)cc3)c2)n1 | –
13 | – | O=C(Nc1ccc(C(=O)O)cc1)Nc1cccc(-c2nccc(N3CCCC3)n2)c1 | Activity [5]: inactive; Activity [2]: inactive
14 | – | O=C(Nc1ccc(Cl)cc1)Nc1cccc(-c2cccc(N3CCCC3)n2)c1 | inhibition [1]: Dose-dependent effect; Activity [4]: Active
15 | 227 | O=C(Nc1ccc(Cl)cc1)Nc1cccc(-c2ccnc(N3CCCC3)n2)c1 | inhibition [1]: Dose-dependent effect
16 | 1980 | N#Cc1cccc(NC(=O)Nc2cccc(-c3nccc(N4CCCC4)n3)c2)c1 | –
17 | 670 | CN(C)c1ccnc(-c2cccc(NC(=O)Nc3cccc(F)c3)c2)n1 | –
18 | 967 | CN(C)c1nccc(-c2cccc(NC(=O)Nc3cccc(F)c3)c2)n1 | –
19 | 66.4 | N#Cc1ccc(NC(=O)Nc2cccc(-c3nccc(N4CCCCC4)n3)c2)cc1 | –
20 | 417 | CN(C)c1nccc(-c2cccc(NC(=O)Nc3ccc(C#N)cc3)c2)n1 | –
21 | 1830 | COc1ccc(NC(=O)Nc2cccc(-c3nccc(N4CCCC4)n3)c2)cc1 | –
22 | 144 | CN(C)c1ccnc(-c2cccc(NC(=O)Nc3ccc(C(F)(F)F)cc3)c2)n1 | –
23 | 264 | O=C(Nc1ccc(Cl)cc1)Nc1cccc(-c2nccc(N3CCCC3)n2)c1 | inhibition [1]: Dose-dependent effect
24 | 997 | CN(C)c1ccnc(-c2cccc(NC(=O)Nc3ccc(I)cc3)c2)n1 | –
25 | 313 | CN(C)c1ccnc(-c2cccc(NC(=O)Nc3ccc(C#N)cc3)c2)n1 | –
26 | 1120 | CN(C)c1nccc(-c2cccc(NC(=O)Nc3ccc(F)cc3)c2)n1 | –
27 | 207 | CCN(C)c1ccnc(-c2cccc(NC(=O)Nc3ccc(C#N)cc3)c2)n1 | –

Row | SMILES | Kb [2] [nM] | further results
28 | N#Cc1ccc(NC(=O)Nc2cccc(-c3ccnc(N4CCCC4)n3)c2)cc1 | 168 | inhibition [1]: Dose-dependent effect; Activity [3]: Active; Activity [4]: Active
29 | N#Cc1ccc(NC(=O)Nc2cccc(-c3nccc(N4CCCC4)n3)c2)cc1 | 49.1 | inhibition [1]: Dose-dependent effect; Activity [3]: Active; Activity [4]: Active
